Among the data in ChEMBL document CHEMBL1151695, “Design, synthesis and preliminary pharmacological evaluation of new analogues of DM232 (unifiram) and DM235 (sunifiram) as cognition modulators” (Bioorg Med Chem, 2008) are Activity and minimal effective dose values, retold here.

The species entered for series [1] is Mus musculus. The experiment in a line: Toxicity in mouse assessed as motor coordination after 45 mins by rotarod test. It is filed as organism-based. The note with it: in vivo, 0.75 h. The essentials:
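Rota-rod: rod 30 cm long, 15 cm above the base, split into five sections, rotating at 16 rpm. Falls counted over 30 s. Mice with fewer than 3 or more than 6 falls in the pretest were rejected. Performance measured at pretest and 15, 30 and 45 min after test start. Compared with saline-treated mice.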
(In general: Falling from the rotarod earlier than controls is read as motor impairment.)

The subject of series [2] is Mus musculus. Nature of the series: Effect on passive avoidance in mouse assessed as latency time to enter dark room in retention session at 0.01 mg/kg, ip treated 20 mins before training session. Format: functional. Particulars: route intraperitoneal. The procedure, abridged:
(§1)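 Same step-through passive avoidance without scopolamine. Punishment is a 40 cm fall into 10 °C water on entering the dark room. Mice not entering within 60 s at training were excluded. Compound given ip at 1:10 dilution steps, 20 min before training, in saline or saline/DMSO 4:1. Controls received an extra saline injection right after training. Latency to enter the dark room recorded at training and at next-day retention.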

Series [3] deals with Mus musculus. The experiment in a line: Effect on passive avoidance in mouse assessed as latency time to enter dark room in training session at 0.01 mg/kg, ip treated 20 mins before training session. Format: functional. Particulars: route intraperitoneal. The procedure, abridged:
as §1

In series [4] the test system is Mus musculus. Nature of the series: Antiamnesic activity in scopolamine-induced mouse assessed as latency time to enter dark room in retention session at 0.001 mg/kg, ip treated 20 mins before training session by passive avoidance test. Format: functional. The note with it: route intraperitoneal. The essentials: (§2)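 Step-through passive avoidance in mice: lit and dark compartments joined by a guillotine door. Entering the dark side drops the mouse 40 cm into 10 °C water, a non-painful punishment. Mice not entering within 60 s at training were excluded. Compound given ip at 1:10 dilution steps […], 20 min before training. Vehicle was saline or saline/DMSO 4:1. Scopolamine 1.5 mg/kg ip immediately after punishment. Retention tested next day. MED is the lowest dose reversing amnesia.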

Series [5] deals with Mus musculus. Nature of the series: Antiamnesic activity in ip dosed mouse assessed as reversal of scopolamine-induced memory loss treated 20 mins before training session by passive avoidance test. It is filed as functional. Particulars: read-out: MED. The procedure, abridged: as §2
The species entered for series [6] is Mus musculus. Nature of the series: Toxicity in mouse assessed as spontaneous motility and inspection activity after 5 mins by hole board test. Particulars: in vivo. It is filed as organism-based. The essentials:
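Hole-board: 40 cm square plane with 16 holes of 3 cm, arranged 4×4. Each mouse placed centrally and free to move for […]. Photocells counted locomotion (spontaneous motility) and hole exploration, both as counts in 5 min. Compared with saline-treated mice.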

The species entered for series [7] is Mus musculus. The experiment in a line: Effect on passive avoidance in mouse treated 20 mins before training session. Format: functional. Particulars: read-out: MED. The procedure, abridged: as §1
Series [8] has as its system Mus musculus. The experiment in a line: Antiamnesic activity in scopolamine-induced mouse assessed as latency time to enter dark room in training session at 0.001 mg/kg, ip treated 20 mins before training session by passive avoidance test. Format: functional. The note with it: route intraperitoneal. The procedure, abridged: as §2
Series [9] deals with Mus musculus. The experiment in a line: Antiamnesic activity in scopolamine-induced mouse assessed as latency time to enter dark room in retention session at 30 mg/kg, ip treated 20 mins before training session by passive avoidance test. The note with it: route intraperitoneal. Format: functional. The essentials:
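Mouse step-through passive avoidance in a two-compartment box (lit and dark, guillotine door); entry into the dark side is punished by a fall from 40 cm into a 10 °C water bath. Drug given ip 20 min before training. Scopolamine 1.5 mg/kg given immediately after training. Retention tested the next day, read as latency to enter the dark room. Mice not entering within 60 s at training were excluded.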

The test system of series [10] is Mus musculus. Nature of the series: Antiamnesic activity in scopolamine-induced mouse assessed as latency time to enter dark room in training session at 30 mg/kg, ip treated 20 mins before training session by passive avoidance test. Format: functional. Particulars: route intraperitoneal.
For series [11], the system named is Mus musculus. The experiment in a line: Antiamnesic activity in scopolamine-induced mouse assessed as latency time to enter dark room in retention session at 1.0 mg/kg, ip treated 20 mins before training session by passive avoidance test. It is filed as functional. The note with it: route intraperitoneal. The essentials:
as §2

In series [12] the test system is Mus musculus. Nature of the series: Effect on passive avoidance in mouse assessed as latency time to enter dark room in retention session at 0.1 mg/kg, ip treated 20 mins before training session. The note with it: route intraperitoneal. It is filed as functional. The essentials: as §1
Series [13] deals with Mus musculus. Nature of the series: Effect on passive avoidance in mouse assessed as latency time to enter dark room in training session at 0.1 mg/kg, ip treated 20 mins before training session. Format: functional. The note with it: route intraperitoneal. The essentials: as §1
In series [14] the test system is Mus musculus. The experiment in a line: Antiamnesic activity in scopolamine-induced mouse assessed as latency time to enter dark room in training session at 1.0 mg/kg, ip treated 20 mins before training session by passive avoidance test. It is filed as functional. Particulars: route intraperitoneal. The essentials:
as §2

The test system of series [15] is Mus musculus. Nature of the series: Antiamnesic activity in scopolamine-induced mouse assessed as latency time to enter dark room in retention session at 10 mg/kg, ip treated 20 mins before training session by passive avoidance test. Format: functional. The note with it: route intraperitoneal. The procedure, abridged:
as §2

The subject of series [16] is Mus musculus. The experiment in a line: Antiamnesic activity in scopolamine-induced mouse assessed as latency time to enter dark room in training session at 10 mg/kg, ip treated 20 mins before training session by passive avoidance test. The note with it: route intraperitoneal. Format: functional. The essentials: as §2
The subject of series [17] is Mus musculus. Nature of the series: Antiamnesic activity in scopolamine-induced mouse assessed as latency time to enter dark room in training session at 0.1 mg/kg, ip treated 20 mins before training session by passive avoidance test. Format: functional. The note with it: route intraperitoneal. The essentials:
as §2

The test system of series [18] is Mus musculus. The experiment in a line: Antiamnesic activity in scopolamine-induced mouse assessed as latency time to enter dark room in retention session at 0.1 mg/kg, ip treated 20 mins before training session by passive avoidance test. Format: functional. Particulars: route intraperitoneal. The procedure, abridged: as §2
Series [19] deals with Mus musculus. Nature of the series: Antiamnesic activity in scopolamine-induced mouse assessed as latency time to enter dark room in retention session at 0.01 mg/kg, ip treated 20 mins before training session by passive avoidance test. It is filed as functional. Particulars: route intraperitoneal. The essentials:
as §2

The test system of series [20] is Mus musculus. Nature of the series: Antiamnesic activity in scopolamine-induced mouse assessed as latency time to enter dark room in training session at 0.01 mg/kg, ip treated 20 mins before training session by passive avoidance test. It is filed as functional. The note with it: route intraperitoneal. The procedure, abridged:
as §2

Turning to `O=C1CCC2CN(S(=O)(=O)c3ccc(F)cc3)CCN12` (stereo unspecified) [UNIFIRAM], the Activity result in the series filed under Mus musculus [1] is “Non-toxic”; with Mus musculus [2] it was 131.6 s; with Mus musculus [3], 15.4 s; with Mus musculus [4], 104.4 s; in the series listed under Mus musculus [6], “Non-toxic”; with Mus musculus [8], 19.7 s. The minimal effective dose in the series on Mus musculus [5] amounted to 0.001 mg/kg; in the series listed under Mus musculus [7], 0.01 mg/kg.

On to `NC(=O)CN1CCCC1=O` [PIRACETAM], for which the Activity came out at 108.8 s in the series with Mus musculus [9] and 17.6 s with Mus musculus [10]. For the same compound, the minimal effective dose with Mus musculus [5] is 30 mg/kg.

Regarding `CCC(=O)N[C@H]1CC[C@H](NS(=O)(=O)c2ccc(F)cc2)CC1`, the Activity result in the series listed under Mus musculus [1] is “Non-toxic”; in the series with Mus musculus [11], 16.4 s; in the series on Mus musculus [12] it was 56.3 s; in the series filed under Mus musculus [6], “Non-toxic”; in the series with Mus musculus [13], 16.9 s; in the series on Mus musculus [14] it was 17.5 s. In addition, the values for the minimal effective dose in the series on Mus musculus [5] and in the series listed under Mus musculus [7] were 1 mg/kg and 0.1 mg/kg, respectively.

Consider `CC(=O)N[C@H]1CC[C@H](NS(=O)(=O)c2ccc(F)cc2)CC1`, for which the Activity entry was “Non-toxic” in the series listed under Mus musculus [1]; 26.3 s with Mus musculus [15]; 52.8 s in the series with Mus musculus [2]; 19.2 s in the series on Mus musculus [3]; “Non-toxic” in the series filed under Mus musculus [6]; 17 s with Mus musculus [16]. Further, the minimal effective dose in the series with Mus musculus [5] was determined as 10 mg/kg; in the series listed under Mus musculus [7] it was 0.01 mg/kg.

Consider `CCC(=O)N1CCN(C(=O)c2ccccc2)CC1` [SUNIFIRAM], for which the Activity entry is listed as “Non-toxic” in the series filed under Mus musculus [1]; 126.7 s in the series with Mus musculus [2]; 18.1 s with Mus musculus [3]; 91.5 s with Mus musculus [4]; “Non-toxic” in the series listed under Mus musculus [6]; 20.5 s in the series with Mus musculus [8]. For the same compound, the minimal effective dose came out at 0.001 mg/kg in the series on Mus musculus [5] and 0.01 mg/kg in the series filed under Mus musculus [7].

In the case of `CC(C)S(=O)(=O)Nc1ccc(N(C)C(=O)c2ccccc2)cc1`, the Activity result in the series listed under Mus musculus [1] is on record as “Non-toxic”; in the series on Mus musculus [17] it was 21.6 s; with Mus musculus [12], 121 s; in the series listed under Mus musculus [6], “Non-toxic”; in the series on Mus musculus [18] it was 75.9 s; in the series on Mus musculus [13], 17.3 s. For the same compound, the minimal effective dose with Mus musculus [5] and in the series listed under Mus musculus [7] was 0.1 mg/kg throughout.

On to `CC(=O)NC1CCN(S(=O)(=O)c2ccc(F)cc2)CC1` [SAPUNIFIRAM], for which the Activity entry is listed as “Non-toxic” in the series filed under Mus musculus [1]; 126.8 s in the series on Mus musculus [12]; 90.6 s in the series on Mus musculus [19]; 14.5 s with Mus musculus [20]; “Non-toxic” in the series listed under Mus musculus [6]; 19.1 s in the series with Mus musculus [13]. Moreover, the minimal effective dose with Mus musculus [5] is 0.01 mg/kg; in the series filed under Mus musculus [7], 0.1 mg/kg.
